# Bioassay records from PubChem BioAssay.
# MrgX1 antagonist: antagonists of human MrgX1 receptor, primary screen, HEK293 cells, Fluo-4 calcium flux; Mas-related G-protein coupled receptor member X1 (Homo sapiens), Q96LB2; BAM8-22 antagonism; stronger effect = lower value; B-score at 10 µM; 1.3% of 310,000 active;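 active = calcium-response B-score plate-corrected more than 3 library SD below zero, starting fluorescence within 5 deviations, no agonist response on first addition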;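 note: peak minus trough fluorescence over baseline after final BAM8-22 challenge near maximal dose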
# Target sequence (Q96LB2 whole entry, looked up): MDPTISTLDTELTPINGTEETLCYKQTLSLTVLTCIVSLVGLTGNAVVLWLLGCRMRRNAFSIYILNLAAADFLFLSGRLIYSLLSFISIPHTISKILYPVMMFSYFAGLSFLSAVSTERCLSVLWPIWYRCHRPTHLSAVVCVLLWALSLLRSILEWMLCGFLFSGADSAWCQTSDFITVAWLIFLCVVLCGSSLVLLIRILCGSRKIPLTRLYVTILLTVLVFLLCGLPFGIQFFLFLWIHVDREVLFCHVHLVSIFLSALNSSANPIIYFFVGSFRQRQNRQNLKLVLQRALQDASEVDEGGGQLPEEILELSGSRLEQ
# RGS4 block: RGS4 inhibitors, primary screen, cell-based, HEK293 M3R inducible RGS4, calcium flux; Regulator of G-protein signaling 4 (Homo sapiens), P49798; Fluo-4 calcium flux; stronger effect = higher value; triggered by carbachol at its EC20; B-score at 10 µM; 0.45% of 310,000 active; AID 463165, 2010;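 active = B-score, a plate-corrected calcium signal, over three deviations above library mean, with baseline fluorescence within five deviations of library mean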;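 note: RGS4 expression induced by doxycycline in cells with stable M3 receptor; B-score is computed from the integrated fluorescence ratio over baseline after carbachol; higher B-score means a larger calcium signal and so more RGS4 inhibition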
# Target sequence (P49798 whole entry, looked up): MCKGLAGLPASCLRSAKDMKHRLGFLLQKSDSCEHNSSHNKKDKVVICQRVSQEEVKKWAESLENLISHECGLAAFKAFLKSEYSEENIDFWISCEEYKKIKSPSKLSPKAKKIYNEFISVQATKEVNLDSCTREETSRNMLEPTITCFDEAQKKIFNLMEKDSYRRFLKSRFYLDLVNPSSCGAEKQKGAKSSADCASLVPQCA
# MrgX1 ag: agonists of human MrgX1 receptor, primary screen, HEK293 cells, Fluo-4 calcium flux | Mas-related G-protein coupled receptor member X1 (Homo sapiens), Q96LB2 | Fluo-4 calcium fluorescence, agonist mode; stronger effect = higher value | B-score at 10 µM | 0.44% of 310,000 active | AID 588627, 2011;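 active = calcium response B-score plate-corrected fluorescence ratio at least 3 library SD, with starting fluorescence B-score inside 5 SD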
#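 Test system: HEK293 cells stably expressing human MrgX1 receptor; Input: fifteen thousand cells per well; Dosing: compound delivered in addition one of three; Schedule: overnight seeding, then 1 h dark dye loading; Technique: Fluo-4 NW calcium fluorescence; Measure: B-scored fluorescence response ratio; Controls: positive and negative controls per plate.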
# RGS4 act: RGS4 potentiators or activators, primary screen, cell-based, HEK293 M3R inducible RGS4, calcium flux | AID 463111, 2010 | B-score at 10 µM | carbachol calcium flux Fluo4; stronger effect = lower value | 0.92% of 310,000 active;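 active = B-score of the integrated calcium signal more than 4 SD below the library mean, with starting fluorescence not abnormally high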;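 note: negative B-score means reduced calcium response which marks RGS4 activation or potentiation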
#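 Test system: HEK293 cells with stable M3R and inducible RGS4; also added: carbachol at ECmax as muscarinic agonist stimulus; schedule: dye loading 30 min 37 °C, buffer rest 30 min RT; technique: kinetic calcium fluorescence imaging with Fluo4-AM dye, 2 µM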
# MrgX1 PAM: positive allosteric modulators of MrgX1, primary screen, HEK293 cells, Fluo-4 calcium flux. B-score at 10 µM. FDSS; stronger effect = higher value. Mas-related G-protein coupled receptor member X1 (Homo sapiens), Q96LB2. AID 588675, 2011. 0.63% of 310,000 active;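 active = plate-corrected calcium response at least 3 library SD above typical, normal starting fluorescence, not activating the receptor alone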;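 note: compound read alongside a low EC10 to EC30 dose of BAM8-22 agonist; peak minus trough fluorescence over baseline measured at the second addition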
# MrgX1 ant reconf: MrgX1 receptor antagonists, duplicate retest, confirmation, HEK293 cells, Fluo-4 calcium flux; shares compounds with MrgX1 antagonist; BAM8-22 calcium flux; stronger effect = lower value; remaining BAM8-22 calcium response % of control (stronger effect = lower value), % at 10 µM; 19% of 2,300 active;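 active = remaining agonist calcium response no higher than 100% minus 3 SD of agonist-only control wells, with starting fluorescence near control levels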;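 note: agonist BAM8-22 given at a near maximal EC90 to ECmax level; peak minus minimum fluorescence divided by baseline after agonist addition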
# HEK293 Ca flux: nonspecific calcium signal in parental HEK293, confirmation, counter-screen for MrgX1 antagonist project, parental HEK293 cells, Fluo-4 calcium flux | 2% of 4,000 active | Fluo-4 calcium fluorescence, FDSS | shares compounds with MrgX1 antagonist | fluorescence ratio F(max-min)/F0 at 10 µM;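 active = duplicate-averaged calcium fluorescence ratio at least three times the standard deviation of buffer wells, a nonspecific response in parental cells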
# HEK293 Ca counter: calcium response in parental HEK293 cells, primary screen, counter-screen for MrgX1 allosteric activator project, cell-based, Fluo-4 calcium flux, duplicate; shares compounds with MrgX1 antagonist; fluorescence ratio F(max-min)/F0 at 10 µM; 0.4% of 4,000 active; AID 624114, 2012; Fluo-4 fluorescence ratio; stronger effect = higher value;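 active = calcium fluorescence ratio, averaged over duplicates, at least 3 SD of the buffer-well ratio, meaning a nonspecific response in receptor-free cells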;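 note: untransfected parental HEK293 lacking MrgX1 used as counterscreen for MrgX1 allosteric activators; fluorescence change taken during the second addition on a kinetic imager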
# HEK293 Ca cntr2: calcium response in parental HEK293 cells, primary screen, counter-screen for MrgX1 agonist project, cell-based, Fluo-4 calcium flux, duplicate, agonist mode; shares compounds with MrgX1 antagonist; Fluo-4 calcium fluorescence (FDSS); stronger effect = higher value; fluorescence ratio F(max-min)/F0 at 10 µM; 8.7% of 4,000 active; AID 624115, 2012;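 active = calcium fluorescence ratio at least three times the spread of buffer wells, meaning a non-specific response in parental cells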
# Active calls of the source: *; i = inactive; x = no result shown. Rows were chosen to be rich in hits. Some 3.5% of all compounds tested hit in one or more screens of this group.
SMILES,MrgX1 antagonist,RGS4 block,MrgX1 ag,RGS4 act,MrgX1 PAM,MrgX1 ant reconf,HEK293 Ca flux,HEK293 Ca counter,HEK293 Ca cntr2
CCn1c(CSc2nc(C)cs2)nc2cc(S(=O)(=O)N(C)C)ccc21,-4.6*,i,i,i,i,i,i,i,i
COc1ccccc1C1C(C#N)=C(N)N(c2cccnc2)C2=C1C(=O)CC(C)(C)C2 (stereo not given),-8.8*,i,i,i,i,i,i,i,i
O=C(O)CCc1ccc(-c2cccs2)n1-c1ccc(C(=O)O)cc1,-4.7*,i,i,i,i,i,i,i,i
CNc1c(C(=O)O)ccc2c1C(=O)c1ccccc1C2=O,-8.6*,i,i,i,i,i,i,i,i
Cc1ccc(N=C2C(=O)Nc3ccc(Br)cc32)cc1,i,i,i,i,i,x,x,x,x
COC(OC)c1ccc(C#N)c(=O)[nH]1,-6.2*,i,i,i,i,83%*,i,i,i
CCn1c(SCC(=O)c2ccc3c(c2)OCCO3)nnc1C(C)C,-4.7*,x,i,x,i,i,i,i,i
COc1ccc(S(=O)(=O)N(CCc2ccccc2)CC(N)=O)cc1,-5.4*,i,i,i,i,i,i,i,i
CC(C)Nc1ncnc2c1cnn2-c1ccccc1,-4.9*,i,i,i,i,i,i,i,i
Cc1ccc(S(=O)(=O)N2CCC(N3CCN(C)CC3)CC2)cc1Cl,i,i,i,i,i,x,x,x,x
S=c1[nH]nc(-c2ccncc2)n1/N=C/C=C/c1ccco1,i,i,i,i,i,x,x,x,x
CC(Oc1ccccc1Cl)C(=O)Nc1ccccc1C(=O)N1CCOCC1 (stereo not given),i,i,i,i,i,x,x,x,x
CN(CC(=O)Nc1cccc(F)c1)C(=O)c1cc([N+](=O)[O-])ccc1N1CCOCC1,i,i,i,i,i,x,x,x,x
Cc1ccc(NC(=O)CCNS(=O)(=O)c2ccc(Br)cc2)cc1S(=O)(=O)N1CCOCC1,i,i,i,i,i,x,x,x,x
N#Cc1ccccc1OCC(=O)N1CCN(C(=O)c2ccco2)CC1,i,i,i,i,i,x,x,x,x
O=C(CCc1ccccc1)NC1CCSC1=O (stereo not given),-6.1*,i,i,i,i,i,i,i,i
CC(C)CCn1cnc2c([nH]c3cccc(Cl)c32)c1=O,-5.8*,i,i,i,i,i,i,i,i
Cc1cc(Nc2ccccc2)n(C(=O)c2ccccc2)n1,-6.8*,i,i,i,i,i,i,i,i
CCN(C(=O)c1ccc(S(=O)(=O)N2CCC(C)CC2)cc1)C1CCS(=O)(=O)C1 (stereo not given),-4.6*,i,i,i,i,i,i,i,i
Cc1occc1C(=O)N/N=C/c1cccs1,-10*,i,i,i,i,83%*,i,i,i
S=C1NC2=C(CCC/C2=C\c2ccccc2)C(c2ccccc2)N1 (stereo not given),i,i,i,i,i,x,x,x,x
O=C(Nn1c(COc2ccccc2)nc2ccccc2c1=O)C(Cl)(Cl)Cl,i,i,i,i,i,x,x,x,x
COc1cccc(-c2c(C(=O)N/N=C(\C)c3ccco3)nnn2-c2nonc2N)c1,i,i,i,i,i,x,x,x,x
COc1ccc(C(C[N+](=O)[O-])c2c(C)[nH]c3ccccc23)cc1OC (stereo not given),i,i,i,i,i,x,x,x,x
Cc1cc(NS(=O)(=O)c2ccc(NC(=O)CSc3nc4ncc(Br)cc4[nH]3)cc2)nc(C)n1,i,i,i,i,i,x,x,x,x
SMILES,MrgX1 antagonist,RGS4 block,MrgX1 ag,RGS4 act,MrgX1 PAM,MrgX1 ant reconf,HEK293 Ca flux,HEK293 Ca counter,HEK293 Ca cntr2
COc1ccc(/C=C2\SC(=S)N(CCC(=O)Nc3ccccc3C(=O)O)C2=O)cc1,i,i,i,i,i,x,x,x,x
CCOc1ccccc1CNC(=O)c1cc2oc3ccccc3c2n1C,i,i,i,i,i,x,x,x,x
CC(=O)c1ccc(-c2ccc(C(=O)NCC(c3ccc(F)cc3)N3CCOCC3)o2)cc1 (stereo not given),-8*,i,i,i,i,60%*,i,i,i
COc1ccc(C2C3=C(CCCC3=O)Nc3ccc4ncccc4c32)cc1OC (stereo not given),-4.7*,i,i,i,i,i,i,i,i
CCOC(=O)c1cnc(-n2nc(C)cc2C)nc1NC1CCCCC1,-4.9*,i,i,i,i,67%*,i,i,i
COc1ccc2nc(-n3c(C)ccc3C)sc2c1,-6*,i,i,i,i,i,i,i,i
COc1ccc(/C=C2/C(=O)N(c3ccccc3)N=C2C)cc1,i,i,i,i,i,x,x,x,x
CC1(C)CC2CC(C)(CN2CC(=O)C(C#N)c2ccccc2)C1 (stereo not given),-8.7*,i,i,i,i,i,i,i,i
O=C(CSc1nnc(NC(=O)c2c(F)cccc2F)s1)Nc1ccc(F)cc1,-6.2*,i,i,i,i,i,i,i,i
O=C(CSc1nnc(CNC(=O)c2ccc(F)cc2)o1)NCc1ccc(F)cc1,i,i,i,i,i,x,x,x,x
